Data from ChEMBL document CHEMBL1122281, “Synthesis and antifilarial activity of N-[4-[[4-alkoxy-3-[(dialkylamino)methyl]phenyl]amino]- 2-pyrimidinyl]-N'-phenylguanidines” (J Med Chem, 1983).

What was measured:
[1] = test system: Litomosoides carinii; experiment: Antifilarial activity against Litomosoides carinii infections in the Jird at dose 100 mg/kg administered subcutaneously; format: functional; conditions: route subcutaneous
Outline: (§1)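 L. carinii-infected jirds were dosed. Survivors were killed 55–70 days after the first dose, and the pleural and peritoneal cavities were searched for adult worms. Live worms at autopsy were scored as a percentage relative to sham-dosed controls. Adult worm reduction above 60% was the activity criterion.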

[2] = test system: Litomosoides carinii; experiment: Antifilarial activity against Litomosoides carinii infections in the Jird at dose 100 mg/kg administered orally; format: functional; conditions: route oral; outline: as §1
[3] = test system: Litomosoides carinii; experiment: Antifilarial activity against Litomosoides carinii infections in the Jird at dose 25 mg/kg administered orally; format: functional; conditions: route oral; outline: as §1
[4] = test system: Litomosoides carinii; experiment: Antifilarial activity against Litomosoides carinii infections in the Jird at dose 3 mg/kg administered orally; format: functional; conditions: route oral; outline: as §1
[5] = test system: Litomosoides carinii; experiment: Antifilarial activity against Litomosoides carinii infections in the Jird at dose 25 mg/kg administered subcutaneously; format: functional; conditions: route subcutaneous; outline: as §1
[6] = test system: Litomosoides carinii; experiment: Antifilarial activity against Litomosoides carinii infections in the Jird at dose 0.5 mg/kg administered orally; format: functional; conditions: route oral; outline: as §1
[7] = test system: Litomosoides carinii; experiment: Antifilarial activity against Litomosoides carinii infections in the Jird at dose 50 mg/kg administered orally; format: functional; conditions: route oral; outline: as §1
[8] = test system: Litomosoides carinii; experiment: Antifilarial activity against Litomosoides carinii infections in the Jird at dose 12 mg/kg administered orally; format: functional; conditions: route oral; outline: as §1
[9] = Antifilarial activity against Litomosoides carinii infections in the Jird at dose 100 mg/kg administered subcutaneously; two or more animals died prematurely considered to be drug toxicity.; format: organism-based, Meriones unguiculatus; design: dose 100 mg/kg, route subcutaneous; conditions: gerbil, in vivo, sc
Outline: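 Jirds infected with Litomosoides carinii. Surviving animals killed 55–70 days after first drug dose; pleural and peritoneal cavities searched for adult worms. Live worm count at autopsy scored as percentage relative to sham-dosed controls. Activity criterion: adult worm reduction exceeding 60%.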

| SMILES | Reduction of live worms [1] | Reduction of live worms [2] | Reduction of live worms [3] | Reduction of live worms [4] | further results |
| --- | --- | --- | --- | --- | --- |
| CCN(CC)Cc1cc(Nc2cc(C(F)(F)F)nc(/N=C(\N)Nc3ccc(C(F)(F)F)cc3)n2)ccc1OCc1ccccc1 | 100% | 100% | 100% | 0% |  |
| CCN(CC)Cc1cc(Nc2ccnc3cc(Cl)ccc23)ccc1O.Cl | 100% | 72% | 71% |  | Reduction of live worms [5]: 61% |
| CCN(CC)Cc1cc(Nc2cc(C(F)(F)F)nc(/N=C(\N)Nc3ccc(OC)cc3)n2)ccc1OC | 100% |  | 100% | 0% |  |
| CCN(CC)Cc1cc(Nc2cc(C(F)(F)F)nc(/N=C(\N)Nc3ccc(Cl)c(Cl)c3)n2)ccc1OC | 100% |  | 100% | 100% | Reduction of live worms [5]: 100% |
| CC(C)CNCc1cc(Nc2cc(C(F)(F)F)nc(/N=C(\N)Nc3ccc(Cl)c(Cl)c3)n2)ccc1O |  | 100% | 100% | 35% |  |
| CCN(CC)Cc1cc(Nc2cc(C(F)(F)F)nc(/N=C(\N)Nc3ccc(C(F)(F)F)cc3)n2)ccc1O | 100% | 100% | 100% | 98% | Reduction of live worms [6]: 22% |
| CCN(CC)Cc1cc(Nc2cc(C(F)(F)F)nc(/N=C(\N)Nc3ccc(OC)cc3)n2)ccc1O | 95% | 95% | 100% | 2% |  |
| CCN(C)Cc1cc(Nc2cc(C(F)(F)F)nc(/N=C(\N)Nc3ccc(Cl)c(Cl)c3)n2)ccc1O | 100% |  | 100% | 97% | Reduction of live worms [5]: 100%; Reduction of live worms [6]: 100% |
| COc1ccc(Nc2cc(C(F)(F)F)nc(/N=C(\N)Nc3ccccc3)n2)cc1CN1CCN(C)CC1 |  | 100% | 95% | 5% |  |
| N/C(=N\c1ccc(Cl)cc1)Nc1nc(Nc2ccc(O)c(CN3CCCC3)c2)cc(C(F)(F)F)n1 |  |  |  |  | Reduction of live worms [7]: 100%; Reduction of live worms [8]: 87% |
| CCN(CC)Cc1cc(Nc2cc(-c3ccccc3)nc(/N=C(\N)Nc3ccc(Cl)c(Cl)c3)n2)ccc1O | 53% | 47% |  |  |  |
| CCNCc1cc(Nc2cc(C(F)(F)F)nc(/N=C(\N)Nc3ccc(C(=O)c4ccccc4)cc3)n2)ccc1OC | 0% |  |  |  |  |
| CCN(CC)Cc1cc(Nc2cc(C(F)(F)F)nc(/N=C(\N)Nc3ccc(Cl)c(Cl)c3)n2)ccc1OCc1ccccc1 |  | 100% | 100% | 52% |  |
| CCN(CC)Cc1cc(Nc2cc(C(F)(F)F)nc(/N=C(\N)Nc3ccc(C(=O)c4ccccc4)cc3)n2)ccc1OC | 19% | 16% |  |  |  |
| CN1CCN(Cc2cc(Nc3cc(C(F)(F)F)nc(/N=C(\N)Nc4ccc(Cl)cc4)n3)ccc2O)CC1 |  |  |  |  | Reduction of live worms [7]: 98%; Reduction of live worms [8]: 38% |
| CCNCc1cc(Nc2nc(/N=C(\N)Nc3ccc(Cl)c(Cl)c3)nc3c2CCCC3)ccc1OC |  |  |  |  | Reduction of live worms [5]: 69%; Animals dead [9]: > 2 |
| CCNCc1cc(Nc2cc(C(F)(F)F)nc(/N=C(\N)Nc3ccc(C(F)(F)F)cc3)n2)ccc1OC | 100% | 100% | 100% | 30% |  |
| CCN(CC)Cc1cc(Nc2cc(C(F)(F)F)nc(/N=C(\N)Nc3ccc(Oc4ccccc4)cc3)n2)ccc1OC | 0% |  | 27% |  | Animals dead [9]: > 2 |
| CCN(CC)Cc1cc(Nc2cc(C(F)(F)F)nc(/N=C(\N)Nc3ccc(Cl)cc3)n2)ccc1O |  |  |  | 100% | Reduction of live worms [7]: 100%; Reduction of live worms [6]: 100%; Reduction of live worms [8]: 100% |
| CCOC(=O)N1CCN(Cc2cc(Nc3cc(C(F)(F)F)nc(/N=C(\N)Nc4ccc(Cl)c(Cl)c4)n3)ccc2O)CC1 | 31% |  |  |  |  |
| N/C(=N\c1ccc(Cl)c(Cl)c1)Nc1nc(Nc2ccc(O)c(CN3CCCC3)c2)cc(C(F)(F)F)n1 |  | 100% | 100% | 59% |  |
| CCNCc1cc(Nc2cc(C(F)(F)F)nc(/N=C(\N)Nc3ccccc3)n2)ccc1OC | 96% |  | 33% |  |  |
| COc1ccc(Nc2cc(C(F)(F)F)nc(/N=C(\N)Nc3ccc(Cl)c(Cl)c3)n2)cc1CN(C)C | 100% | 100% | 100% | 100% | Animals dead [9]: > 2 |
| CCN(CC)Cc1cc(Nc2cc(C(F)(F)F)nc(/N=C(\N)Nc3ccc(Cl)cc3)n2)cc(-c2ccccc2)c1O | 35% | 88% |  |  |  |

| SMILES | Reduction of live worms [1] | Reduction of live worms [2] | Reduction of live worms [3] | Reduction of live worms [4] | further results |
| --- | --- | --- | --- | --- | --- |
| CCN(CC)Cc1cc(Nc2cc(C(F)(F)F)nc(/N=C(\N)Nc3ccccc3)n2)ccc1OC |  |  |  |  | Reduction of live worms [7]: 100%; Reduction of live worms [8]: 38% |
| CCOc1ccc(Nc2cc(C(F)(F)F)nc(/N=C(\N)Nc3ccc(Cl)c(Cl)c3)n2)cc1CN(CC)CC |  | 100% | 100% | 21% |  |
| CN(C)Cc1cc(Nc2cc(C(F)(F)F)nc(/N=C(\N)Nc3ccc(Cl)c(Cl)c3)n2)ccc1O |  | 100% | 100% | 90% | Reduction of live worms [6]: 100% |
| CN1CCN(Cc2cc(Nc3cc(C(F)(F)F)nc(/N=C(\N)Nc4ccc(C(=O)c5ccccc5)cc4)n3)ccc2O)CC1 | 8% |  |  |  |  |
| CCN(CC)Cc1cc(Nc2nc(/N=C(\N)Nc3ccc(Cl)c(Cl)c3)nc3c2CCCC3)ccc1O | 0% |  |  |  |  |
| CCN(CC)Cc1cc(Nc2cc(C(F)(F)F)nc(/N=C(\N)Nc3ccc(C(F)(F)F)cc3)n2)ccc1OC | 100% | 100% | 100% | 73% |  |
| CCN(CC)Cc1cc(Nc2cc(C(F)(F)F)nc(/N=C(\N)Nc3ccc(Cl)c(Cl)c3)n2)ccc1OC(C)C | 100% | 100% | 100% | 11% |  |
| CCN(CC)Cc1cc(Nc2cc(C(F)(F)F)nc(/N=C(\N)Nc3ccc(C(=O)c4ccccc4)cc3)n2)ccc1OCc1ccccc1 | 0% | 27% |  |  |  |
| N/C(=N\c1ccc(Cl)c(Cl)c1)Nc1nc(Nc2ccc(O)c(CNCC3CCCCC3)c2)cc(C(F)(F)F)n1 | 4% |  |  |  |  |
| CN(C)Cc1cc(Nc2cc(C(F)(F)F)nc(/N=C(\N)Nc3ccc(C(=O)c4ccccc4)cc3)n2)ccc1O | 100% |  | 32% | -22% |  |
| CCN(CC)Cc1cc(Nc2cc(C(F)(F)F)nc(/N=C(\N)Nc3ccc(C(=O)c4ccccc4)cc3)n2)ccc1O | 6% | 6% |  |  |  |
| CN1CCN(Cc2cc(Nc3cc(C(F)(F)F)nc(/N=C(\N)Nc4ccccc4)n3)ccc2O)CC1 |  | 91% |  |  | Reduction of live worms [7]: 78%; Reduction of live worms [8]: 0% |
| CCN(CC)Cc1cc(Nc2cc(C(F)(F)F)nc(/N=C(\N)Nc3ccc(Oc4ccccc4)cc3)n2)ccc1OCc1ccccc1 | 0% | 22% |  |  |  |
| CN1CCN(Cc2cc(Nc3cc(C(F)(F)F)nc(/N=C(\N)Nc4ccc(Oc5ccccc5)cc4)n3)ccc2O)CC1 | 8% |  |  |  |  |
| COc1ccc(Nc2cc(C(F)(F)F)nc(/N=C(\N)Nc3ccc(Cl)cc3)n2)cc1CN1CCCC1 |  |  |  | 99% | Reduction of live worms [7]: 100%; Reduction of live worms [6]: 100%; Reduction of live worms [8]: 100% |
| CCNCc1cc(Nc2cc(C(F)(F)F)nc(/N=C(\N)Nc3ccc(Oc4ccccc4)cc3)n2)ccc1OC | 0% |  |  |  |  |
| CCN(CC)Cc1cc(Nc2cc(C(F)(F)F)nc(/N=C(\N)Nc3ccccc3)n2)ccc1O |  |  |  |  | Reduction of live worms [7]: 100%; Reduction of live worms [8]: 47% |
| CCN(CC)Cc1cccc(Nc2cc(C(F)(F)F)nc(/N=C(\N)Nc3ccc(Cl)c(Cl)c3)n2)c1 |  | 100% | 100% | 83% |  |
| CN(C)Cc1cc(Nc2cc(C(F)(F)F)nc(/N=C(\N)Nc3ccc(C(F)(F)F)cc3)n2)ccc1O |  |  | 100% | 54% | Animals dead [9]: > 2 |
| CCOc1ccc(Nc2cc(-c3ccccc3)nc(/N=C(\N)Nc3ccc(Cl)c(Cl)c3)n2)cc1CN(CC)CC |  |  | 78% | 15% | Animals dead [9]: > 2 |
| CCNCc1cc(Nc2cc(C(F)(F)F)nc(/N=C(\N)Nc3ccc(Cl)c(Cl)c3)n2)ccc1O | 100% |  | 100% | 97% | Reduction of live worms [5]: 100%; Reduction of live worms [6]: 97% |
| CCN(CC)Cc1cc(Nc2cc(C(F)(F)F)nc(/N=C(\N)Nc3ccc(Oc4ccccc4)cc3)n2)ccc1O | 3% | 9% |  |  |  |
| CN(C)Cc1cc(Nc2cc(C(F)(F)F)nc(/N=C(\N)Nc3ccc(Oc4ccccc4)cc3)n2)ccc1O | 12% |  |  |  |  |
| CCNCc1cc(Nc2cc(-c3ccccc3)nc(/N=C(\N)Nc3ccc(Cl)c(Cl)c3)n2)ccc1OC | 0% |  |  |  |  |
